The source of these data is ChEMBL document CHEMBL4411297, “Discovery, synthesis and anti-atherosclerotic activities of a novel selective sphingomyelin synthase 2 inhibitor” (Eur J Med Chem, 2019).

One data set is filed under the species Homo sapiens. Description: Selectivity ratio of IC50 for purified SMS1 (unknown origin) to IC50 for purified SMS2 (unknown origin).
For the next data set, the system named is BMDM. Description: Induction of cytosolic IkappaBalpha […] in LPS-stimulated C57BL/6J mouse bone marrow derived macrophages preincubated for 17 hrs followed by LPS-stimulation and measured after 6 hrs by Western blot analysis. The data set is classed as functional, cell-based. The method, boiled down:
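Bone marrow-derived macrophages from femurs of 8-week-old male C57BL/6J mice, preincubated with a range of concentrations for 17 h, then stimulated with 1 µg/ml LPS. Cells lysed in RIPA buffer with protease inhibitors. Western blot probed for IκBα with β-actin as loading control, ECL detection. Mean ± SD, n = 7.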

Data set [1] is described as follows: Dose normalized AUC (0 to 8 hrs) in C57BL/6J mouse at 100 mg/kg/day, ig by HPLC-MS/MS analysis. Conditions: in vivo, po. The data set is classed as ADME, organism-based. An outline of the steps:
(§1)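 Male C57BL/6J mice, six to eight weeks old, about 20 g, fasted 12 h with free water. Given a single intragastric dose of 25, 50 or 100 mg/kg in 10% DMSO/30% PEG-100/0.9% NaCl. Blood taken retro-orbitally at 5 min to 8 h. Plasma protein-precipitated with methanol plus internal standard, then HPLC-MS/MS on a C18 column. Noncompartmental analysis, n = 6.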

The nature of data set [2]: AUC (0 to 8 hrs) in C57BL/6J mouse at 50 mg/kg/day, ig by HPLC-MS/MS analysis. The data set is classed as ADME, organism-based. More on the design: time < 8 hr, dose 50 mg/kg/day, route intragastric. The conditions noted are these: in vivo, po. An outline of the steps: as §1
Data set [3] is described as follows: Tmax in C57BL/6J mouse at 50 mg/kg/day, ig by HPLC-MS/MS analysis. The class given is ADME, organism-based. The conditions noted are these: in vivo, po. The method, boiled down:
(§2)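 Male C57BL/6J mice (6–8 weeks, ~20 g), fasted 12 h, given a single intragastric dose of 25, 50 or 100 mg/kg in 10% DMSO/30% PEG/0.9% NaCl. Retro-orbital blood at 5 min to 8 h; plasma protein-precipitated with methanol plus internal standard, assayed by LC-MS/MS; noncompartmental analysis. Mean ± SD, n = 6.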

Data set [4] can be described thus: MRT (0 to 8 hrs) in C57BL/6J mouse at 50 mg/kg/day, ig by HPLC-MS/MS analysis. The data set is classed as ADME, organism-based. Conditions: in vivo, po. An outline of the steps:
as §2

The nature of data set [5]: AUC (0 to 8 hrs) in C57BL/6J mouse at 25 mg/kg/day, ig by HPLC-MS/MS analysis. The class given is ADME, organism-based. Also noted: dose 25 mg/kg/day, time < 8 hr, route intragastric. The conditions noted are these: in vivo, po. The method, boiled down: as §1
Data set [6] is described as follows: AUC (0 to infinity) in C57BL/6J mouse at 25 mg/kg/day, ig by HPLC-MS/MS analysis. Conditions: in vivo, po. The class given is ADME, organism-based. Also noted: dose 25 mg/kg/day, time infinity, route intragastric. An outline of the steps: as §1
The nature of data set [7]: Tmax in C57BL/6J mouse at 25 mg/kg/day, ig by HPLC-MS/MS analysis. The class given is ADME, organism-based. Conditions: in vivo, po. An outline of the steps: as §2
A short description of data set [8]: Apparent oral clearance in C57BL/6J mouse at 25 mg/kg/day, ig by HPLC-MS/MS analysis. The data set is classed as ADME, organism-based. Conditions: in vivo. The method, boiled down: as §1
Data set [9] can be described thus: MRT (0 to 8 hrs) in C57BL/6J mouse at 25 mg/kg/day, ig by HPLC-MS/MS analysis. The data set is classed as ADME, organism-based. Conditions: in vivo, po. An outline of the steps: as §2
Data set [10] has as its system Mus musculus. Description: Effect on plasma ALT level in apoE knockout mouse fed with western-type diet at 12.5 to 40 mg/kg/day, ig for 7 weeks. The conditions noted are these: in vivo, po, 1176 h. The data set is classed as ADME, organism-based. The method, boiled down: (§3)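 ApoE KO mice on Western-type diet, dosed by gavage at 12.5 or 40 mg/kg/day for 7 weeks, n = 10. Blood collected at 20 weeks of age. Plasma SM measured by a previously reported method. ALT and AST read on an automated biochemical analyzer.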

Data set [11] has as its system Mus musculus. Description: Anti-atherosclerotic activity in apoE knockout mouse fed with western-type diet assessed as reduction in liver SMS activity at 12.5 mg/kg/day, ig for 7 weeks relative to control. The class given is functional. Also noted: scale not given: the % may be the effect or the level left. An outline of the steps: (§4)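 ApoE KO mice on Western-type diet, dosed by gavage at 12.5 or 40 mg/kg/day for 7 weeks, n = 10. Liver homogenized at 200 mg/ml in 50 mM Tris-HCl pH 7.4, 1 mM EDTA, 250 mM sucrose. C6-NBD-ceramide and DMPC added, incubated at 37 °C, quenched with ethanol. Product read by TLC or HPLC, relative to vehicle.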

The subject of data set [12] is Mus musculus. The data set is described as follows: Anti-atherosclerotic activity in apoE knockout mouse fed with western-type diet assessed as reduction in liver SMS activity at 40 mg/kg/day, ig for 7 weeks relative to control. The data set is classed as functional. Also noted: scale not given: the % may be the effect or the level left. The method, boiled down: as §4

Data set [13] concerns Mus musculus. Description: Anti-atherosclerotic activity in apoE knockout mouse fed with western-type diet assessed as reduction in plasma SM level at 12.5 mg/kg/day, ig for 7 weeks relative to control. The data set is classed as functional. Also noted: scale not given: the % may be the effect or the level left. The method, boiled down:
as §3

The subject of data set [14] is Mus musculus. The data set is described as follows: Anti-atherosclerotic activity in apoE knockout mouse fed with western-type diet assessed as reduction in lymphocyte count at 40 mg/kg/day, ig for 7 weeks by flow cytometric analysis relative to control. The data set is classed as functional. More on the design: scale not given: the % may be the effect or the level left. An outline of the steps:
(§5)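 ApoE KO mice started at 8 weeks old on Western-type diet for 6 weeks. Then dosed by gavage daily with vehicle, 12.5 or 40 mg/kg for 7 weeks with the diet continued, 10 mice per group. Blood single-cell suspensions stained with antibodies in PBS and analysed by flow cytometry. Mean ± SD, n = 5.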
In general terms: In flow cytometry, cells or beads pass a laser one at a time.

Data set [15] has as its system Mus musculus. The data set is described as follows: Anti-atherosclerotic activity in apoE knockout mouse fed with western-type diet assessed as reduction in CD11b+/CD11c+ dendritic cells at 40 mg/kg/day, ig for 7 weeks by flow cytometric analysis relative to control. The data set is classed as functional. Also noted: scale not given: the % may be the effect or the level left. The method, boiled down: as §5

The subject of data set [16] is Mus musculus. Description: Anti-atherosclerotic activity in apoE knockout mouse fed with western-type diet assessed as reduction in CD11b+/Ly6C++/Ly6G+ dendritic cells at 12.5 mg/kg/day, ig for 7 weeks by flow cytometric analysis relative to control. The class given is functional. More on the design: scale not given: the % may be the effect or the level left. An outline of the steps: as §5

The test system of data set [17] is Mus musculus. The data set is described as follows: Anti-atherosclerotic activity in apoE knockout mouse fed with western-type diet assessed as reduction in CD11b+/Ly6C++/Ly6G+ dendritic cells at 40 mg/kg/day, ig for 7 weeks by flow cytometric analysis relative to control. The class given is functional. Also noted: scale not given: the % may be the effect or the level left. An outline of the steps: as §5

Data set [18] has as its system Mus musculus. Description: Anti-atherosclerotic activity in apoE knockout mouse fed with western-type diet assessed as reduction in lesions in whole aorta at 12.5 mg/kg/day, ig for 7 weeks by oil-red O staining-based assay relative to control. The class given is functional. More on the design: scale not given: the % may be the effect or the level left. The method, boiled down:
(§6)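 ApoE KO mice fed Western-type diet, then given 12.5 or 40 mg/kg/day by gavage in 30% PEG-400/10% DMSO/0.9% NaCl for 7 weeks. Aortic root: H&E-stained 4 µm sections, mean lesion area from 6 sections per animal. Whole aorta: en face Oil Red O staining, percentage of area stained. Compared with vehicle, n = 10.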

In data set [19] the test system is Mus musculus. The data set is described as follows: Anti-atherosclerotic activity in apoE knockout mouse fed with western-type diet assessed as reduction in lesions in proximal aorta at 12.5 mg/kg/day, ig for 7 weeks by hematoxylin and eosin staining-based assay relative to control. The class given is functional. More on the design: scale not given: the % may be the effect or the level left. An outline of the steps: as §6

For data set [20], the system named is Mus musculus. Description: Anti-atherosclerotic activity in apoE knockout mouse fed with western-type diet assessed as reduction in lesions in proximal aorta at 40 mg/kg/day, ig for 7 weeks by hematoxylin and eosin staining-based assay relative to control. More on the design: scale not given: the % may be the effect or the level left. The class given is functional. An outline of the steps:
as §6

Data set [21] has as its system Mus musculus. The data set is described as follows: Anti-atherosclerotic activity in apoE knockout mouse fed with western-type diet assessed as reduction in macrophage content at 40 mg/kg/day, ig for 7 weeks by immunostaining assay relative to control. The class given is functional. Also noted: scale not given: the % may be the effect or the level left. The method, boiled down: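 ApoE KO mice on Western-type diet, dosed by gavage at 12.5 or 40 mg/kg/day for 7 weeks. Aortic root sections 4 µm thick immunostained with MOMA-2: primary antibody 1 h at room temperature, biotinylated secondary, HRP-streptavidin, DAB, hematoxylin counterstain. Stained area quantified and expressed relative to vehicle.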

Structures are written as SMILES.

Broadly, the AUC is the area under the concentration-time curve, a measure of exposure. The term Tmax denotes the time from dosing to the highest level. Usually MRT stands for the average time that molecules of a dose stay in the body. Broadly, the AUC(0-inf) is total exposure, with the tail of the curve extrapolated. The term CL/F denotes the apparent clearance, not corrected for the fraction that reaches the circulation. As to `CCc1ccccc1COc1ccccc1C(=O)Nc1cccnc1`, the Ratio IC50 in the data set filed under Homo sapiens was above 1400. In addition, the Activity result in the data set with BMDM was “Dose-dependent effect”; in the data set with Mus musculus [10], “Non-Toxic”; in the data set on Mus musculus [11] it was 35%; in the data set on Mus musculus [12], 39%; in the data set with Mus musculus [13], 25%; in the data set with Mus musculus [14], 24%. Moreover, the Activity with Mus musculus [15] stood at 57%; in the data set on Mus musculus [16] it was 16%; in the data set with Mus musculus [17], 43%; in the data set on Mus musculus [18], 32%; in the data set with Mus musculus [19], 38%; in the data set on Mus musculus [20], 50%. For the same compound, in the data set on Mus musculus [21], the Activity was 55%. The compound further had an AUC/dose in [1] of 0.13 µg·h/mL. In addition, the area under the curve (AUC) at 8 h in [2] is 6260 ng·h/mL; in [5], 1990 ng·h/mL. For the same compound, the Tmax in data set [3] turned out to be 4.8 min; in data set [7], 6.6 min. The MRT in data set [4] turned out to be 99.6 min; in data set [9], 114 min. This compound returned an AUC(0-inf) in [6] of 2360 ng·h/mL. Also, in data set [8], the CL/F is 188 mL/min.
